The nature of experiment [1]: Her2 expression decrease, cell viability multiplex – SKBR3 breast tumor cells, AlphaScreen, ATP viability, primary screen (AID 461;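 active means Her2 level under about 52% in both replicate screens, with viability over 70% of control, limit read from the data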;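 on Her2 level: lower value means less Her2 protein in the cells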;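 on viability: percent of carrier control wells set as 100% viability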). Particulars: SKBR3 Her2 protein level, 18-24 h, measured here: SKBR3 viability, ATP luminescence, at 10 µM. In general terms: In Alpha technology, singlet oxygen from a donor bead excites a nearby acceptor bead.
Experiment [2] addresses Receptor tyrosine-protein kinase erbB-2 (Homo sapiens) (UniProt P04626). The description is as above. Particulars: 18-24 h, at 10 µM, stronger effect = lower value.
Experiment [3] in a line: reduced viability of SK-BR-3 breast cancer cells – cell-based, 24 h, human, pilot screen (AID 572).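 Further: compound exposure lasted between 18 and 24 h rather than exactly 24 h; 100% = carrier-treated control wells.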 As to conditions: SK-BR-3 viability, CellTiter-Glo luminescence, at 10 µM, stronger effect = lower value. For orientation: ATP-based viability assays read luminescence as a measure of living cells.
Experiment [4] in a line: HUVEC growth inhibition – cell-based, human, primary screen (AID 575;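 active means viability at or below 30% in both replicate assays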;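 further: 100% = median of untreated cell wells with 0.1% DMSO on each plate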). Particulars: HUVEC proliferation, CellTiter-Glo luminescence, 72 h; at 10 µM; stronger effect = lower value. The gist of the method: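 System: primary human umbilical vein endothelial cells; Quantity: 1250 endothelial cells in each well; Buffer or medium: supplemented EBM, 2% fetal bovine serum; Doses: one dose, 10 µM final, 0.1% DMSO; Incubation: 72 h compound incubation; Technique: ATP-based CellTiter-Glo luminescent read; Evaluation: percent of median DMSO-control luminescence; Controls: vehicle and MePR control wells.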

Experiment [5] can be described thus: H69AR cell proliferation blockers – human, duplicate replicates, primary screen (AID 580;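 active means viability at or under a set limit in both replicates, limit being median viability minus 3 SD, cut at about 48% in these data, passing the limit was not always enough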;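 further: 100% = mean luminescence of untreated wells and 0% = no signal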). As to conditions: H69AR lung tumor cells viability, ATP luminescence, 72 h; at 10 µM; stronger effect = lower value.
Experiment [6] is described as follows: MRP1 drug-resistance reversers in H69AR cells – cell-based, doxorubicin co-treatment, pilot screen (AID 601;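 active means viability loss from added drug above about 55%, and viability with drug at most 40%, in both replicates, limit read from the data, passing the limit was not always enough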). Particulars: CellTiter-Glo, 72 h, at 10 µM; for differential viability (reversal): stronger effect = higher value.
The nature of experiment [7]: yeast transport mutant growth inhibition pilot in 384-well plates, post-Golgi transport modulator project (AID 636; in the data active means inhibition above about 31%). Particulars: absorbance 615 nm, about 18 h, stronger effect = higher value.
A short description of experiment [8]: growth suppression of yeast trafficking mutant, preliminary HTS, modulators of trafficking downstream of Golgi apparatus project, 1536-format plate, OD 615 nm (AID 637; in the data active means inhibition above about 30%). Particulars: yeast transport mutant growth, absorbance 615 nm, 18 h; stronger effect = higher value.
Where [9] appears, read: H69AR cells + 2 uM doxorubicin, measured here: viability with 2 uM doxorubicin, stronger effect = lower value.
[10] abbreviates: H69AR cells, compound alone cytotoxicity.

Active and inactive are the calls of the source.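 How the source made its calls, unless noted: active means viability at or below 10% of carrier control in both of two separate runs; inconclusive means viability at or below 10% in only one of the two runs; inactive means the rest.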

This note sets out measurements from PubChem BioAssay.

Chain of Receptor tyrosine-protein kinase erbB-2 (Homo sapiens) (P04626 whole entry, looked up): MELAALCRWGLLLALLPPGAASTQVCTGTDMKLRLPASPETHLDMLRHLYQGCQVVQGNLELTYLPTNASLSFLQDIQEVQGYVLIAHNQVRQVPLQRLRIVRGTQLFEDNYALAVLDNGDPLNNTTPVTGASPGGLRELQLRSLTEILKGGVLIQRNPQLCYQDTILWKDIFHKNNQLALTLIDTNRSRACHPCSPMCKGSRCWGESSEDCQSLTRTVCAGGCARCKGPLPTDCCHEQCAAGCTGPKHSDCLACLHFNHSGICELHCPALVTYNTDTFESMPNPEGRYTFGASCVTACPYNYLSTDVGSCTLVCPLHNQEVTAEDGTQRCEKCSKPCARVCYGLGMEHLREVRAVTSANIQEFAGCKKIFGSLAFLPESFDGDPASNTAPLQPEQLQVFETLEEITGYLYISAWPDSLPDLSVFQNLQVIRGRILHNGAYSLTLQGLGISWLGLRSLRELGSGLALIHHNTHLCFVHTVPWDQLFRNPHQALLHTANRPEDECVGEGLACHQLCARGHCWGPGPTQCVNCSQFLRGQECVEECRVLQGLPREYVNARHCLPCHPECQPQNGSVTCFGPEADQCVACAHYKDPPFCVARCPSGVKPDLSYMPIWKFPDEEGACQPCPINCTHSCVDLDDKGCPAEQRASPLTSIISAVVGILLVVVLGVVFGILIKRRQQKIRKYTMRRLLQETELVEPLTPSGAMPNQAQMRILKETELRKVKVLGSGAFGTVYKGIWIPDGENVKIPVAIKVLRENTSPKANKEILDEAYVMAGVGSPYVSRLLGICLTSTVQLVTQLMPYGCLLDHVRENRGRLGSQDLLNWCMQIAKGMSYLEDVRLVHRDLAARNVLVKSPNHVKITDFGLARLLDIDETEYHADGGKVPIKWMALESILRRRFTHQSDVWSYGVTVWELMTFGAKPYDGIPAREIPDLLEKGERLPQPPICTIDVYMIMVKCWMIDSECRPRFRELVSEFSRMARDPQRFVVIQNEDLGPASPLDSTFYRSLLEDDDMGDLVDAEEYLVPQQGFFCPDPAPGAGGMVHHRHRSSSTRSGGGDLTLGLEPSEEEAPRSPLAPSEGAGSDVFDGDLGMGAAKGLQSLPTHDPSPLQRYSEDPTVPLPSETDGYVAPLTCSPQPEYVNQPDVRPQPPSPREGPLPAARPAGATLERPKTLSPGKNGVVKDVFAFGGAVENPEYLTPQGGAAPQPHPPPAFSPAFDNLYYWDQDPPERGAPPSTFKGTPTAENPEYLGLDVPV

For orientation: viability means a read-out of living cells in per cent, often relative to untreated cells. The inhibition is the drop in the measured response relative to a control, in per cent. Regarding `Cc1ccnc(SCCn2c(N3CCCCC3)nc3c2c(=O)n(C)c(=O)n3C)n1`, the viability in experiment [1] was 76.5%; in experiment [3] it was 76.5% (inactive); in experiment [4], 93.9% (inactive); in experiment [5], 91.2% (inactive); in experiment [6] (setting [9]), 88.2%; in experiment [6] (setting [10]), 91.2%. Also, in experiment [2], the Her2 level was 88.5% (inactive). For the same molecule, the differential viability (reversal) in experiment [6] (H69AR cells + 2 uM doxorubicin) was 3% (inactive). The results for the inhibition in experiment [7] and in experiment [8] were -5.66% (inactive) and -3% (inactive), respectively.

On to `Cn1c(=O)[nH]c(=O)c2[nH]c(NCCCN3CCOCC3)nc21`, for which the viability in experiment [1] was 93.5%; in experiment [3], 93.5% (inactive); in experiment [4], 92.1% (inactive); in experiment [5] it was 101% (inactive); in experiment [6] (setting [9]), 85%; in experiment [6] (setting [10]), 101%. In addition, in experiment [2], the Her2 level was 85.5% (inactive). The differential viability (reversal) in experiment [6] (H69AR cells + 2 uM doxorubicin) is 16.1% (inactive). Further, the inhibition was -2.47% (inactive) in experiment [7] and -0.79% (inactive) in experiment [8].

As for `CCN(CC)S(=O)(=O)c1ccc(NC(=O)CN(c2cccc(F)c2)S(C)(=O)=O)cc1`, the viability was 96% in experiment [1]; 96% (inactive) in experiment [3]; 88.7% (inactive) in experiment [4]; 92.5% (inactive) in experiment [5]; 96.3% in experiment [6] (setting [9]); 92.5% in experiment [6] (setting [10]). For the same molecule, in experiment [2], the Her2 level was 84.5% (inactive). The differential viability (reversal) in experiment [6] (H69AR cells + 2 uM doxorubicin) is -3.88% (inactive). Further, the inhibition in experiment [7] was -4.29% (inactive); in experiment [8], -0.33% (inactive).

For `O=S(=O)(c1ccccc1)N(Cc1nc(-c2ccccc2)no1)C1CCCCC1`, the viability was 88% in experiment [1]; 88% (inactive) in experiment [3]; 96.1% (inactive) in experiment [4]; 75.5% (inactive) in experiment [5]; 79.6% in experiment [6] (setting [9]); 75.5% in experiment [6] (setting [10]). In addition, the Her2 level in experiment [2] was 77% (inactive). The differential viability (reversal) in experiment [6] (H69AR cells + 2 uM doxorubicin) was -4.17% (inactive). Further, the inhibition in experiment [7] was -6.27% (inactive); in experiment [8], -3.33% (inactive).

For the molecule `COc1ccc(N2CCN(c3ccc(N)cc3C#N)CC2)cc1`, the viability in experiment [1] was 103%; in experiment [3], 103% (inactive); in experiment [4], 78.2% (inactive); in experiment [5] it was 95% (inactive); in experiment [6] (setting [9]), 92.7%; in experiment [6] (setting [10]), 95%. Also, the Her2 level in experiment [2] is 88.5% (inactive). The differential viability (reversal) in experiment [6] (H69AR cells + 2 uM doxorubicin) is 2.29% (inactive). Further, the inhibition was -3.38% (inactive) in experiment [7] and 0.32% (inactive) in experiment [8].

As to `Cc1cccc(NC2SC(=O)N(c3ccccc3)C2=O)c1` (stereo not given), the viability in experiment [1] is 100%; in experiment [3] it was 100% (inactive); in experiment [4], 88.9% (inactive); in experiment [5] it was 87.6% (inactive); in experiment [6] (setting [9]), 97.9%; in experiment [6] (setting [10]), 87.6%. Also, the Her2 level in experiment [2] was 81% (inactive). In experiment [6] (H69AR cells + 2 uM doxorubicin), the differential viability (reversal) is -10.4% (inactive). For the same molecule, the inhibition in experiment [7] is -3.25% (inactive); in experiment [8], -5.5% (inactive).

`CCN(CC)C(=O)CN(c1cc(Cl)ccc1OC)S(C)(=O)=O`: the viability was 95.5% in experiment [1]; 95.5% (inactive) in experiment [3]; 95.2% (inactive) in experiment [4]; 102% (inactive) in experiment [5]; 93.3% in experiment [6] (setting [9]); 102% in experiment [6] (setting [10]). Besides, the Her2 level in experiment [2] was 89.5% (inactive). Also, in experiment [6] (H69AR cells + 2 uM doxorubicin), the differential viability (reversal) is 9.04% (inactive). For the same molecule, the inhibition in experiment [7] is -1.18% (inactive); in experiment [8], -3.71% (inactive).

As for `COc1cc(OC)cc(C(=O)NCc2n[nH]c(=S)n2-c2ccccc2OC)c1`, the viability was 97% in experiment [1]; 97% (inactive) in experiment [3]; 109% (inactive) in experiment [4]; 89.4% (inactive) in experiment [5]; 89.3% in experiment [6] (setting [9]); 89.4% in experiment [6] (setting [10]). The Her2 level in experiment [2] is 88% (inactive). Besides, the differential viability (reversal) in experiment [6] (H69AR cells + 2 uM doxorubicin) was 0.11% (inactive). Besides, the inhibition in experiment [7] was -7.16% (inactive); in experiment [8], -1.33% (inactive).

As for `CCC(C(=O)O)n1c(C(F)(F)F)nc2ccccc21` (stereo not given), the viability was 105% in experiment [1]; 105% (inactive) in experiment [3]; 105% (inactive) in experiment [4]; 103% (inactive) in experiment [5]; 99.3% in experiment [6] (setting [9]); 103% in experiment [6] (setting [10]). In addition, in experiment [2], the Her2 level was 116% (inactive). In experiment [6] (H69AR cells + 2 uM doxorubicin), the differential viability (reversal) is 3.27% (inactive). In addition, the inhibition in experiment [7] is -5.62% (inactive); in experiment [8], 0% (inactive).

Take `O=C(NC1CCCc2ccccc21)C1CCN(S(=O)(=O)c2cnc[nH]2)CC1` (stereo not given): the viability in experiment [1] is 104%; in experiment [3] it was 104% (inactive); in experiment [4], 102% (inactive); in experiment [5], 94.8% (inactive); in experiment [6] (setting [9]), 106%; in experiment [6] (setting [10]), 94.8%. In addition, in experiment [2], the Her2 level is 100% (inactive). The differential viability (reversal) in experiment [6] (H69AR cells + 2 uM doxorubicin) is -11.3% (inactive). Moreover, the inhibition in experiment [7] was -0.79% (inactive); in experiment [8], -3.87% (inactive).

As for `Cc1cc(-c2ccccc2)c(C#N)c(N)n1`, the viability in experiment [1] was 114%; in experiment [3] it was 114% (inactive); in experiment [4] it was 81.9% (inactive); in experiment [5] it was 99.3% (inactive); in experiment [6] (setting [9]) it was 92.8%; in experiment [6] (setting [10]), 99.3%. For the same molecule, the Her2 level in experiment [2] was 91% (inactive). In addition, the differential viability (reversal) in experiment [6] (H69AR cells + 2 uM doxorubicin) is 6.5% (inactive). Moreover, the values for the inhibition in experiment [7] and in experiment [8] were -2.3% (inactive) and -0.98% (inactive), respectively.

On to `COc1ccc(NC(=O)CN2CCN(CC(=O)Nc3cc(OC)cc(OC)c3)CC2)cc1`, for which the viability was 79% in experiment [1]; 79% (inactive) in experiment [3]; 97.8% (inactive) in experiment [4]; 83.1% (inactive) in experiment [5]; 88.4% in experiment [6] (setting [9]); 83.1% in experiment [6] (setting [10]). The Her2 level in experiment [2] was 96.5% (inactive). Moreover, in experiment [6] (H69AR cells + 2 uM doxorubicin), the differential viability (reversal) was -5.3% (inactive). Besides, the inhibition in experiment [7] was -3.77% (inactive); in experiment [8], 0.66% (inactive).

On to `O=C(CN1C(=O)NC2(CCCCCC2)C1=O)N1CCC(Cc2ccccc2)CC1`, for which the viability was 87% in experiment [1]; 87% (inactive) in experiment [3]; 77.2% (inactive) in experiment [4]; 86.7% (inactive) in experiment [5]; 90.9% in experiment [6] (setting [9]); 86.7% in experiment [6] (setting [10]). The Her2 level in experiment [2] is 94.5% (inactive). Further, the differential viability (reversal) in experiment [6] (H69AR cells + 2 uM doxorubicin) is -4.21% (inactive). Moreover, the inhibition in experiment [7] is -5.33% (inactive); in experiment [8] it was 2.46% (inactive).

For `COCCn1c(C)cc(C(=O)COC(=O)c2n[nH]c3ccccc23)c1C`, the viability is 97.5% in experiment [1]; 97.5% (inactive) in experiment [3]; 92.5% (inactive) in experiment [4]; 81.3% (inactive) in experiment [5]; 84.1% in experiment [6] (setting [9]); 81.3% in experiment [6] (setting [10]). In experiment [2], the Her2 level is 84% (inactive). The differential viability (reversal) in experiment [6] (H69AR cells + 2 uM doxorubicin) was -2.8% (inactive). Besides, the inhibition in experiment [7] was -8.24% (inactive); in experiment [8], 0.98% (inactive).

As for `CCCCC(=O)NCCNc1nc2c(c(=O)n(C)c(=O)n2C)n1Cc1ccccc1`, the viability is 116% in experiment [1]; 116% (inactive) in experiment [3]; 99.3% (inactive) in experiment [4]; 94.6% (inactive) in experiment [5]; 98.7% in experiment [6] (setting [9]); 94.6% in experiment [6] (setting [10]). In addition, the Her2 level in experiment [2] was 83% (inactive). In addition, in experiment [6] (H69AR cells + 2 uM doxorubicin), the differential viability (reversal) is -4.03% (inactive). Besides, the inhibition in experiment [7] is -5.68% (inactive); in experiment [8], 2.06% (inactive).

Consider `O=C(CNC(=O)c1ccccc1C(=O)O)c1ccccc1`, for which the viability in experiment [1] was 128%; in experiment [3] it was 128% (inactive); in experiment [4], 100% (inactive); in experiment [5] it was 90% (inactive); in experiment [6] (setting [9]), 82.8%; in experiment [6] (setting [10]) it was 90%. Besides, in experiment [2], the Her2 level was 79.5% (inactive). The differential viability (reversal) in experiment [6] (H69AR cells + 2 uM doxorubicin) was 7.15% (inactive). The inhibition in experiment [7] is 2.6% (inactive); in experiment [8], -0.49% (inactive).
